Results reported in ChEMBL document CHEMBL1147105, “In vitro and in vivo activities of PD 0305970 and PD 0326448, new bacterial gyrase/topoisomerase inhibitors with potent antibacterial activities versus multidrug-resistant gram-positive and fastidious organism groups” (2007).
Values after ≈ are worked out from the molar mass of the structure shown.

Columns and labels:
Staphylococcus aureus [1] = assay: Antibacterial activity against oxacillin and levofloxacin-resistant Staphylococcus aureus; assay type: functional
Procedure, shortened: (§1)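 Broth microdilution MIC per CLSI guidelines, incubated at 35°C. Cation-adjusted Mueller-Hinton broth for nonfastidious organisms and staphylococci. Streptococci tested in the same broth with 3% lysed horse blood. Anaerobes tested in supplemented Brucella broth inside an anaerobe chamber (5% CO2, 5% H2, 90% N2), read after 48 h. Strains were mainly recent clinical isolates with confirmed identity.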

Staphylococcus aureus [2] = assay: Antibacterial activity against oxacillin-resistant Staphylococcus aureus; assay type: functional; procedure, shortened: as §1
Clostridium perfringens = assay: Antibacterial activity against Clostridium perfringens; assay type: functional; procedure, shortened: as §1
Enterobacter cloacae = assay: Antibacterial activity against Enterobacter cloacae; assay type: functional
Procedure, shortened: (§2)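 Broth microdilution MIC following CLSI guidelines, in cation-adjusted Mueller-Hinton broth, incubated at 35°C. Recent clinical isolates and reference strains, with identity confirmed by automated and standard microbiological methods. Results reported as MIC range, MIC50 and MIC90.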

Prevotella bivia = assay: Antibacterial activity against Prevotella bivia; assay type: functional
Procedure, shortened: (§3)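 Anaerobic broth microdilution MIC following CLSI guidelines, in supplemented Brucella broth. Run in an anaerobe chamber under 5% CO2, 5% H2 and 90% N2 at 35°C, and read after 48 h. Reported as MIC range, MIC50 and MIC90.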

Streptococcus mitis = assay: Antibacterial activity against Streptococcus mitis; assay type: functional
Procedure, shortened: (§4)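 Broth microdilution MIC following CLSI guidelines, in cation-adjusted Mueller-Hinton broth with 3% lysed horse blood. Plates incubated at 35°C. Clinical isolates and reference strains, with identity confirmed by standard microbiological methods.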

[3] = system: Peptostreptococcus anaerobius; assay: Antibacterial activity against Peptostreptococcus anaerobius; assay type: functional; procedure, shortened: as §3
Haemophilus influenzae [4] = assay: Antibacterial activity against beta-lactamase positive Haemophilus influenzae; assay type: functional
Procedure, shortened: (§5)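 Broth microdilution MIC following CLSI guidelines, in Haemophilus test medium at 35°C.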

Enterococcus faecalis [5] = assay: Antibacterial activity against beta-lactamase positive Enterococcus faecalis; assay type: functional
Procedure, shortened: (§6)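 MIC by CLSI broth microdilution for nonfastidious organisms, in cation-adjusted Mueller-Hinton broth incubated at 35°C.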

Shigella sonnei = assay: Antibacterial activity against Shigella sonnei; assay type: functional; procedure, shortened: as §2
Bacteroides fragilis = assay: Antibacterial activity against Bacteroides fragilis; assay type: functional; procedure, shortened: as §3
Streptococcus pyogenes = assay: Antibacterial activity against Streptococcus pyogenes; assay type: functional; procedure, shortened: as §4
Serratia marcescens = assay: Antibacterial activity against Serratia marcescens; assay type: functional; procedure, shortened: as §2
Fusobacterium sp. = assay: Antibacterial activity against Fusobacterium sp.; assay type: functional; procedure, shortened: as §3
Neisseria gonorrhoeae = assay: Antibacterial activity against Neisseria gonorrhoeae; assay type: functional
Procedure, shortened: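 MIC by broth microdilution in gonococcal broth, incubated at 35°C in 5% CO2. Reported as MIC range, MIC50 and MIC90.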

Clostridioides difficile = assay: Antibacterial activity against Clostridium difficile; assay type: functional; procedure, shortened: as §3
Staphylococcus aureus [6] = assay: Antibacterial activity against oxacillin-susceptible Staphylococcus aureus; assay type: functional; procedure, shortened: as §6
Escherichia coli = assay: Antibacterial activity against Escherichia coli; assay type: functional; procedure, shortened: as §2
Corynebacterium sp. = assay: Antibacterial activity against Corynebacterium sp.; assay type: functional
Procedure, shortened: (§7)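 Broth microdilution MIC following CLSI guidelines, in cation-adjusted Mueller-Hinton broth containing 3% lysed horse blood, incubated at 35°C. Clinical isolates with identity confirmed. Reported as MIC range, MIC50 and MIC90.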

[7] = system: Staphylococcus saprophyticus; assay: Antibacterial activity against Staphylococcus saprophyticus; assay type: functional; procedure, shortened: as §2
Haemophilus influenzae [8] = assay: Antibacterial activity against beta-lactamase negative Haemophilus influenzae; assay type: functional; procedure, shortened: as §5
Fusobacterium nucleatum = assay: Antibacterial activity against Fusobacterium nucleatum; assay type: functional; procedure, shortened: as §3
Salmonella enteritidis = assay: Antibacterial activity against Salmonella enterica serovar Enteritidis; assay type: functional, Salmonella enterica subsp. enterica serovar Enteritidis; procedure, shortened: as §2
Acinetobacter sp. = assay: Antibacterial activity against Acinetobacter sp.; assay type: functional; procedure, shortened: as §2
Pseudomonas aeruginosa = assay: Antibacterial activity against Pseudomonas aeruginosa; assay type: functional; procedure, shortened: as §2
Staphylococcus warneri = assay: Antibacterial activity against Staphylococcus warneri; assay type: functional; procedure, shortened: as §2
Moraxella catarrhalis = assay: Antibacterial activity against beta-lactamase negative Moraxella catarrhalis; assay type: functional
[9] = system: Staphylococcus haemolyticus; assay: Antibacterial activity against Staphylococcus haemolyticus; assay type: functional; procedure, shortened: as §7
Shigella dysenteriae = assay: Antibacterial activity against Shigella dysenteriae; assay type: functional
Morganella morganii = assay: Antibacterial activity against Morganella morganii; assay type: functional; procedure, shortened: as §2
Streptococcus pneumoniae = assay: Antibacterial activity against penicillin-intermediate resistant Streptococcus pneumoniae; assay type: functional; procedure, shortened: as §1
Cutibacterium acnes = assay: Antibacterial activity against Propionibacterium acnes; assay type: functional
Enterococcus faecium = assay: Antibacterial activity against VanA-resistant Enterococcus faecium; assay type: functional; procedure, shortened: as §1
Bacteroides ovatus = assay: Antibacterial activity against Bacteroides ovatus; assay type: functional; procedure, shortened: as §3
Proteus mirabilis = assay: Antibacterial activity against Proteus mirabilis; assay type: functional; procedure, shortened: as §2
Enterococcus faecalis [10] = assay: Antibacterial activity against Enterococcus faecalis; assay type: functional; procedure, shortened: as §1
Streptococcus salivarius = assay: Antibacterial activity against Streptococcus salivarius; assay type: functional; procedure, shortened: as §4
Proteus vulgaris = assay: Antibacterial activity against Proteus vulgaris; assay type: functional; procedure, shortened: as §2
Burkholderia cepacia = assay: Antibacterial activity against Burkholderia cepacia; assay type: functional; procedure, shortened: as §2
Prevotella sp. = assay: Antibacterial activity against Prevotella sp.; assay type: functional; procedure, shortened: as §3
Klebsiella pneumoniae = assay: Antibacterial activity against Klebsiella pneumoniae; assay type: functional; procedure, shortened: as §2
Enterococcus gallinarum = assay: Antibacterial activity against Enterococcus gallinarum; assay type: functional
[11] = system: Fusobacterium necrophorum; assay: Antibacterial activity against Fusobacterium necrophorum; assay type: functional; procedure, shortened: as §3
Citrobacter koseri = assay: Antibacterial activity against Citrobacter diversus; assay type: functional; procedure, shortened: as §2
Prevotella buccae = assay: Antibacterial activity against Prevotella buccae; assay type: functional; settings: Segatella buccae; procedure, shortened: as §3
Corynebacterium jeikeium = assay: Antibacterial activity against Corynebacterium jeikeium; assay type: functional; procedure, shortened: as §7
[12] = system: Staphylococcus epidermidis; assay: Antibacterial activity against oxacillin-resistant Staphylococcus epidermidis; assay type: functional; procedure, shortened: as §1
[13] = system: Enterococcus casseliflavus; assay: Antibacterial activity against Enterococcus casseliflavus; assay type: functional
Actinomyces sp. = assay: Antibacterial activity against Actinomyces sp.; assay type: functional

## Cc1c(N2CC[C@@H]([C@H](C)N)C2)c(F)cc2c(=O)n(N)c(=O)n(C3CC3)c12
Staphylococcus aureus [1]
  MIC50: 0.25 µg/mL (≈ 0.692 µM)
  MIC90: 0.5 µg/mL (≈ 1.38 µM)
Staphylococcus aureus [2]
  MIC50: 0.125 µg/mL (≈ 0.346 µM)
  MIC90: 0.25 µg/mL (≈ 0.692 µM)
Clostridium perfringens
  MIC50: 0.5 µg/mL (≈ 1.38 µM)
  MIC90: 2 µg/mL (≈ 5.53 µM)
Enterobacter cloacae
  MIC50: 1 µg/mL (≈ 2.77 µM)
  MIC90: 4 µg/mL (≈ 11.1 µM)
Prevotella bivia
  MIC50: 0.25 µg/mL (≈ 0.692 µM)
  MIC90: 1 µg/mL (≈ 2.77 µM)
Streptococcus mitis
  MIC50: 0.03 µg/mL (≈ 0.083 µM)
  MIC90: 0.03 µg/mL (≈ 0.083 µM)
[3]
  MIC: 0.03 µg/mL (≈ 0.083 µM)
Haemophilus influenzae [4]
  MIC50: 0.125 µg/mL (≈ 0.346 µM)
  MIC90: 0.25 µg/mL (≈ 0.692 µM)
Enterococcus faecalis [5]
  MIC: 0.06 µg/mL (≈ 0.166 µM)
Shigella sonnei
  MIC50: 0.5 µg/mL (≈ 1.38 µM)
  MIC90: 1 µg/mL (≈ 2.77 µM)
Bacteroides fragilis
  MIC50: 2 µg/mL (≈ 5.53 µM)
  MIC90: 4 µg/mL (≈ 11.1 µM)
Streptococcus pyogenes
  MIC50: 0.03 µg/mL (≈ 0.083 µM)
  MIC90: 0.03 µg/mL (≈ 0.083 µM)
Serratia marcescens
  MIC50: 2 µg/mL (≈ 5.53 µM)
  MIC90: 16 µg/mL (≈ 44.3 µM)
Fusobacterium sp.
  MIC: 0.06 µg/mL (≈ 0.166 µM)
Neisseria gonorrhoeae
  MIC50: 0.25 µg/mL (≈ 0.692 µM)
  MIC90: 0.5 µg/mL (≈ 1.38 µM)
Clostridioides difficile
  MIC50: 0.5 µg/mL (≈ 1.38 µM)
  MIC90: 2 µg/mL (≈ 5.53 µM)
Staphylococcus aureus [6]
  MIC50: 0.125 µg/mL (≈ 0.346 µM)
  MIC90: 0.125 µg/mL (≈ 0.346 µM)
Escherichia coli
  MIC50: 1 µg/mL (≈ 2.77 µM)
  MIC90: 2 µg/mL (≈ 5.53 µM)
Corynebacterium sp.
  MIC50: 0.25 µg/mL (≈ 0.692 µM)
  MIC90: 0.25 µg/mL (≈ 0.692 µM)
[7]
  MIC50: 0.06 µg/mL (≈ 0.166 µM)
  MIC90: 0.125 µg/mL (≈ 0.346 µM)
Haemophilus influenzae [8]
  MIC50: 0.125 µg/mL (≈ 0.346 µM)
  MIC90: 0.25 µg/mL (≈ 0.692 µM)
Fusobacterium nucleatum
  MIC: 0.06 µg/mL (≈ 0.166 µM)
Salmonella enteritidis
  MIC50: 0.5 µg/mL (≈ 1.38 µM)
  MIC90: 1 µg/mL (≈ 2.77 µM)
Acinetobacter sp.
  MIC50: 1 µg/mL (≈ 2.77 µM)
  MIC90: 8 µg/mL (≈ 22.1 µM)
Pseudomonas aeruginosa
  MIC50: 4 µg/mL (≈ 11.1 µM)
  MIC90: 32 µg/mL (≈ 88.5 µM)
Staphylococcus warneri
  MIC: 0.06 µg/mL (≈ 0.166 µM)
Moraxella catarrhalis
  MIC50: 0.25 µg/mL (≈ 0.692 µM)
  MIC90: 0.5 µg/mL (≈ 1.38 µM)
[9]
  MIC50: 0.125 µg/mL (≈ 0.346 µM)
  MIC90: 0.5 µg/mL (≈ 1.38 µM)
Shigella dysenteriae
  MIC50: 0.5 µg/mL (≈ 1.38 µM)
  MIC90: 1 µg/mL (≈ 2.77 µM)
Morganella morganii
  MIC50: 2 µg/mL (≈ 5.53 µM)
  MIC90: 8 µg/mL (≈ 22.1 µM)
Streptococcus pneumoniae
  MIC50: 0.03 µg/mL (≈ 0.083 µM)
  MIC90: 0.06 µg/mL (≈ 0.166 µM)
Cutibacterium acnes
  MIC50: 2 µg/mL (≈ 5.53 µM)
  MIC90: 4 µg/mL (≈ 11.1 µM)
Enterococcus faecium
  MIC50: 1 µg/mL (≈ 2.77 µM)
  MIC90: 2 µg/mL (≈ 5.53 µM)
Bacteroides ovatus
  MIC50: 4 µg/mL (≈ 11.1 µM)
  MIC90: 16 µg/mL (≈ 44.3 µM)
Proteus mirabilis
  MIC50: 1 µg/mL (≈ 2.77 µM)
  MIC90: 2 µg/mL (≈ 5.53 µM)
Enterococcus faecalis [10]
  MIC50: 0.125 µg/mL (≈ 0.346 µM)
  MIC90: 0.25 µg/mL (≈ 0.692 µM)
Streptococcus salivarius
  MIC50: 0.03 µg/mL (≈ 0.083 µM)
  MIC90: 0.03 µg/mL (≈ 0.083 µM)
Proteus vulgaris
  MIC: 1 µg/mL (≈ 2.77 µM)
Burkholderia cepacia
  MIC50: 32 µg/mL (≈ 88.5 µM)
  MIC90: 64 µg/mL (≈ 177 µM)
Prevotella sp.
  MIC50: 0.25 µg/mL (≈ 0.692 µM)
  MIC90: 1 µg/mL (≈ 2.77 µM)
Klebsiella pneumoniae
  MIC50: 2 µg/mL (≈ 5.53 µM)
  MIC90: 4 µg/mL (≈ 11.1 µM)
Enterococcus gallinarum
  MIC50: 0.25 µg/mL (≈ 0.692 µM)
  MIC90: 0.25 µg/mL (≈ 0.692 µM)
[11]
  MIC: 0.06 µg/mL (≈ 0.166 µM)
Citrobacter koseri
  MIC50: 1 µg/mL (≈ 2.77 µM)
  MIC90: 4 µg/mL (≈ 11.1 µM)
Prevotella buccae
  MIC50: 0.25 µg/mL (≈ 0.692 µM)
  MIC90: 1 µg/mL (≈ 2.77 µM)
Corynebacterium jeikeium
  MIC50: 0.25 µg/mL (≈ 0.692 µM)
  MIC90: 0.25 µg/mL (≈ 0.692 µM)
[12]
  MIC50: 0.125 µg/mL (≈ 0.346 µM)
  MIC90: 0.125 µg/mL (≈ 0.346 µM)
[13]
  MIC50: 0.25 µg/mL (≈ 0.692 µM)
  MIC90: 0.25 µg/mL (≈ 0.692 µM)
Actinomyces sp.
  MIC: 0.5 µg/mL (≈ 1.38 µM)
